Calls of active or inactive are those of the source. The calls are words filed in the database; no cut-off is given here.
Experiments:
Aspergillus parasiticus [1] = test: Fungicidal activity against Aspergillus parasiticus CECT 2681 assessed as inhibition of radial mycelial growth at 100 ug/mL after 4 days; format: functional; details: CECT 2681, 96 h, read-out: GI
Outline: (§1)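 Compounds in acetone incorporated into PDA at 100 µg/mL. Acetone-only plates were the negative control, and benomyl at 2.5 µg/mL was the positive control. Plates were inoculated with spores from 7-day-old PDA cultures and incubated at 28 °C for 4 days (6 days for R. necatrix and V. dahliae). Radial mycelial growth was measured and % inhibition calculated against the control. Triplicate determinations, mean ± SD, ANOVA/LSD.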

Trichoderma viride [2] = test: Fungicidal activity against Hypocrea rufa CECT 2423 assessed as inhibition of radial mycelial growth at 100 ug/mL after 4 days; format: functional; details: CECT 2423, 96 h, read-out: GI; outline: as §1
Penicillium italicum [3] = test: Fungicidal activity against Penicillium italicum CECT 2294 assessed as inhibition of radial mycelial growth at 100 ug/mL after 4 days; format: functional; details: CECT 2294, 96 h, read-out: GI; outline: as §1
Oncopeltus fasciatus [4] = test: Insecticidal activity against Oncopeltus fasciatus third-instar nymphs reared on diet based on sunflower seeds assessed as insect mortality at 7.5 ug/cm2 relative to untreated control; format: functional
Oncopeltus fasciatus [5] = test: Insecticidal activity against Oncopeltus fasciatus third-instar nymphs reared on diet based on sunflower seeds assessed as insect mortality at 5 ug/cm2 relative to untreated control; format: functional
Verticillium dahliae [6] = test: Fungicidal activity against Verticillium dahliae CCM 269 assessed as inhibition of radial mycelial growth at 100 ug/mL after 6 days; format: functional; details: CCM 269, 144 h, read-out: GI; outline: as §1
Alternaria alternata [7] = test: Fungicidal activity against Alternaria tenuis CECT 2662 assessed as inhibition of radial mycelial growth at 100 ug/mL after 4 days; format: functional; details: CECT 2662, 96 h, read-out: GI; outline: as §1
Trichothecium roseum [8] = test: Fungicidal activity against Trichothecium roseum CECT 2410 assessed as inhibition of radial mycelial growth at 100 ug/mL after 4 days; format: functional; details: CECT 2410, 96 h, read-out: GI; outline: as §1
Colletotrichum coccodes [9] = test: Fungicidal activity against Colletotrichum coccodes CCM 327 assessed as inhibition of radial mycelial growth at 100 ug/mL after 4 days; format: functional; details: CCM 327, 96 h, read-out: GI; outline: as §1
[10] = tested on: Colletotrichum gloeosporioides; test: Fungicidal activity against Colletotrichum gloeosporioides CECT 2859 assessed as inhibition of radial mycelial growth at 100 ug/mL after 4 days; format: functional; details: CECT 2859, 96 h, read-out: GI; outline: as §1
Geotrichum candidum [11] = test: Fungicidal activity against Galactomyces geotrichum CCM 245 assessed as inhibition of radial mycelial growth at 100 ug/mL after 4 days; format: functional; details: CCM 245, 96 h, read-out: GI; outline: as §1
[12] = tested on: Fusarium oxysporum f. sp. niveum; test: Fungicidal activity against Fusarium oxysporum f. sp. niveum CCM 259 assessed as inhibition of radial mycelial growth at 100 ug/mL after 4 days; format: functional; details: CCM 259, 96 h, read-out: GI; outline: as §1
[13] = tested on: Fusarium oxysporum f. sp. gladioli; test: Fungicidal activity against Fusarium oxysporum f. sp. gladioli CCM 233 assessed as inhibition of radial mycelial growth at 100 ug/mL after 4 days; format: functional; details: CCM 233, 96 h, read-out: GI; outline: as §1
Fusarium culmorum [14] = test: Fungicidal activity against Fusarium culmorum CCM 172 assessed as inhibition of radial mycelial growth at 100 ug/mL after 4 days; format: functional; details: CCM 172, 96 h, read-out: GI; outline: as §1
Fusarium culmorum [15] = test: Fungicidal activity against Fusarium culmorum CCM 172 assessed as inhibition of radial mycelial growth at 2.5 ug/mL after 4 days; format: functional; details: CCM 172, 96 h, read-out: GI
Outline: (§2)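 Benomyl added to PDA at 2.5 µg/mL; acetone-only PDA plates served as controls. Plates were inoculated with spores from seven-day-old PDA cultures of each fungus and incubated at 28 °C for 4 days. Radial mycelial growth was measured and % inhibition was calculated against control-plate growth. Three independent determinations; means ± SD; ANOVA with LSD test.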

[16] = tested on: Fusarium oxysporum f. sp. gladioli; test: Fungicidal activity against Fusarium oxysporum f. sp. gladioli CCM 233 assessed as inhibition of radial mycelial growth at 2.5 ug/mL after 4 days; format: functional; details: CCM 233, 96 h, read-out: GI; outline: as §2
[17] = tested on: Fusarium oxysporum f. sp. niveum; test: Fungicidal activity against Fusarium oxysporum f. sp. niveum CCM 259 assessed as inhibition of radial mycelial growth at 2.5 ug/mL after 4 days; format: functional; details: CCM 259, 96 h, read-out: GI; outline: as §2
Geotrichum candidum [18] = test: Fungicidal activity against Galactomyces geotrichum CCM 245 assessed as inhibition of radial mycelial growth at 2.5 ug/mL after 4 days; format: functional; details: CCM 245, 96 h, read-out: GI; outline: as §2
[19] = tested on: Colletotrichum gloeosporioides; test: Fungicidal activity against Colletotrichum gloeosporioides CECT 2859 assessed as inhibition of radial mycelial growth at 2.5 ug/mL after 4 days; format: functional; details: CECT 2859, 96 h, read-out: GI; outline: as §2
Colletotrichum coccodes [20] = test: Fungicidal activity against Colletotrichum coccodes CCM 327 assessed as inhibition of radial mycelial growth at 2.5 ug/mL after 4 days; format: functional; details: CCM 327, 96 h, read-out: GI; outline: as §2
Trichothecium roseum [21] = test: Fungicidal activity against Trichothecium roseum CECT 2410 assessed as inhibition of radial mycelial growth at 2.5 ug/mL after 4 days; format: functional; details: CECT 2410, 96 h, read-out: GI; outline: as §2
Alternaria alternata [22] = test: Fungicidal activity against Alternaria tenuis CECT 2662 assessed as inhibition of radial mycelial growth at 2.5 ug/mL after 4 days; format: functional; details: CECT 2662, 96 h, read-out: GI; outline: as §2
Verticillium dahliae [23] = test: Fungicidal activity against Verticillium dahliae CCM 269 assessed as inhibition of radial mycelial growth at 2.5 ug/mL after 6 days; format: functional; details: CCM 269, 144 h, read-out: GI
Outline: as §2, with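 “cultures” for “cultures of each fungus”, “6” for “4”, “relative to control plates.” for “against control-plate growth.”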

[24] = tested on: Phytophthora citrophthora; test: Fungicidal activity against Phytophthora citrophthora assessed as inhibition of radial mycelial growth at 2.5 ug/mL after 4 days; format: functional; details: 96 h, read-out: GI; outline: as §2
Trichoderma viride [25] = test: Fungicidal activity against Hypocrea rufa CECT 2423 assessed as inhibition of radial mycelial growth at 2.5 ug/mL after 4 days; format: functional; details: CECT 2423, 96 h, read-out: GI; outline: as §2
Penicillium italicum [26] = test: Fungicidal activity against Penicillium italicum CECT 2294 assessed as inhibition of radial mycelial growth at 2.5 ug/mL after 4 days; format: functional; details: CECT 2294, 96 h, read-out: GI; outline: as §2
Aspergillus parasiticus [27] = test: Fungicidal activity against Aspergillus parasiticus CECT 2681 assessed as inhibition of radial mycelial growth at 2.5 ug/mL after 4 days; format: functional; details: CECT 2681, 96 h, read-out: GI; outline: as §2
Oncopeltus fasciatus [28] = test: Insecticidal activity against Oncopeltus fasciatus third-instar nymphs reared on diet based on sunflower seeds assessed as insect mortality at 5 to 10 ug/cm2 relative to untreated control; format: functional, organism-based
Oncopeltus fasciatus [29] = test: Insecticidal activity against Oncopeltus fasciatus third-instar nymphs reared on diet based on sunflower seeds assessed as insect mortality at 10 ug/cm2 relative to untreated control; format: functional

Compound | inhibition of growth at 100 µg/mL (Aspergillus parasiticus [1]) | inhibition of growth at 100 µg/mL (Trichoderma viride [2]) | inhibition of growth at 100 µg/mL (Penicillium italicum [3]) | inhibition of growth at 100 µg/mL (Verticillium dahliae [6]) | inhibition of growth at 100 µg/mL (Alternaria alternata [7]) | inhibition of growth at 100 µg/mL (Trichothecium roseum [8]) | inhibition of growth at 100 µg/mL (Colletotrichum coccodes [9]) | inhibition of growth at 100 µg/mL [10] | inhibition of growth at 100 µg/mL (Geotrichum candidum [11]) | inhibition of growth at 100 µg/mL [12] | inhibition of growth at 100 µg/mL [13] | inhibition of growth at 100 µg/mL (Fusarium culmorum [14]) | Activity (Oncopeltus fasciatus [28]) | further results
CCCCCCCC(=O)N1CC=CC1 | 19.3% | 38% | 31.2% | 39.6% | 51.4% | 34.3% | 76.7% | 35.4% | 0% | 30.5% | 38.5% | 24.5% |  | mortality at 7.5 µg/cm2 (Oncopeltus fasciatus [4]): 100%; mortality at 5 µg/cm2 (Oncopeltus fasciatus [5]): 20%
CCCCNC(=O)n1c(NC(=O)OC)nc2ccccc21 [BENOMYL] |  |  |  |  |  |  |  |  |  |  |  |  |  | inhibition of growth at 2.5 µg/mL (Fusarium culmorum [15]): 87%; inhibition of growth at 2.5 µg/mL [16]: 11.1%; inhibition of growth at 2.5 µg/mL [17]: 100%; inhibition of growth at 2.5 µg/mL (Geotrichum candidum [18]): 0%; inhibition of growth at 2.5 µg/mL [19]: 100%; inhibition of growth at 2.5 µg/mL (Colletotrichum coccodes [20]): 100%; inhibition of growth at 2.5 µg/mL (Trichothecium roseum [21]): 100%; inhibition of growth at 2.5 µg/mL (Alternaria alternata [22]): 0%; inhibition of growth at 2.5 µg/mL (Verticillium dahliae [23]): 100%; inhibition of growth at 2.5 µg/mL [24]: 100%; inhibition of growth at 2.5 µg/mL (Trichoderma viride [25]): 100%; inhibition of growth at 2.5 µg/mL (Penicillium italicum [26]): 100%; inhibition of growth at 2.5 µg/mL (Aspergillus parasiticus [27]): 100%
CC(C(=O)C(C)(C)C(=O)N1CCCC1)c1cccc(Oc2ccccc2)c1 (stereo not drawn) | 37.9% | 38.7% | 17.8% | 22.7% | 55.2% | 53.2% | 55.7% | 62.2% | 11.7% | 36.9% | 34.8% | 16.3% | inactive | 
CCCCCCCC(O)C(C)C(=O)N1CCCC1=O (stereo not drawn) | 31.5% | 38% | 33.3% | 45.9% | 38.1% | 19.6% | 69% | 36.6% | 0% | 33.3% | 36.5% | 24.3% | inactive | 
CCCCCCCC(=C1C(=O)OC(C)(C)OC1=O)N1CC=CC1 | 39.3% | 54% | 29.9% | 13.9% | 21.1% | 38.6% | 18.8% | 29.9% | 23.9% | 28% | 26% | 39.7% |  | mortality at 10 µg/cm2 (Oncopeltus fasciatus [29]): 40%
CC1=C(C2CC2)OC2CCCN2C1=O (stereo not drawn) | 11.3% | 0% | 23.6% | 65.4% | 23.9% | 0% | 37.8% | 11.8% | 0% | 26.2% | 24.1% | 38.9% | inactive | 
CC(C(=O)C(C)c1cccc(Oc2ccccc2)c1)C(=O)N1CCCC1 (stereo not drawn) | 27.9% | 30.7% | 22.2% | 19% | 39.5% | 46.6% | 37.6% | 41.4% | 12.3% | 17.4% | 23.1% | 23.5% | inactive | 
CCCCCCCC(=O)C(C)C(=O)N1CCCC1=O (stereo not drawn) | 31.7% | 21.1% | 8.6% | 56.2% | 47.5% | 49.5% | 52% | 35.6% | 24.4% | 21% | 26.8% | 18.1% | inactive | 
CCCCCCCC(=O)CC(=O)N1CCCC1=O | 21.3% | 22% | 26.4% | 49.8% | 30.2% | 0% | 48.3% | 34.5% | 0% | 27.6% | 35.5% | 8.2% | inactive | 

From ChEMBL document CHEMBL3045005, “Synthesis and biological evaluation of new analogues of the active fungal metabolites N-(2-methyl-3-oxodecanoyl)-2-pyrroline and N-(2-methyl-3-oxodec-8-enoyl)-2-pyrroline (II)” (2000)
